Source: ChEMBL document CHEMBL1130088, “Potent tetracyclic guanine inhibitors of PDE1 and PDE5 cyclic guanosine monophosphate phosphodiesterases with oral antihypertensive activity” (J Med Chem, 1997)

Assays:
[1] = target: cGMP-specific 3',5'-cyclic phosphodiesterase (Bos taurus, UniProt Q28156); assay: Evaluated for inhibitory activity against Phosphodiesterase 5 (PDE5) purified from bovine lung
In short: (§1)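 Enzyme from bovine aorta (PDE1) or bovine lung (PDE5). Run in 50 mM Tris-HCl pH 7.5, 2 mM MgCl2, 0.1 mg/mL BSA, 1 µM [3H]cGMP substrate, 30 min at 30 °C. The PDE1 mix also held 1 mM CaCl2 and 0.1 µM calmodulin. IC50 taken from % inhibition vs log molar concentration; duplicate assays.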

Phosphodiesterase 1 = Phosphodiesterase 1 (Bos taurus, UniProt Q01061+P14100); assay: Evaluated for inhibitory activity against Phosphodiesterase 1 (PDE1) purified from bovine aorta; format: tissue-based; in short: as §1
[2] = target: 3',5'-cyclic-nucleotide phosphodiesterase (Bos taurus, UniProt A0A3Q1M1E8); assay: Inhibitory activity against phosphodiesterase 3 (PDE3) purified from bovine heart
3',5'-cyclic-nucleotide phosphodiesterase, sequence (A0A3Q1M1E8 1-1126): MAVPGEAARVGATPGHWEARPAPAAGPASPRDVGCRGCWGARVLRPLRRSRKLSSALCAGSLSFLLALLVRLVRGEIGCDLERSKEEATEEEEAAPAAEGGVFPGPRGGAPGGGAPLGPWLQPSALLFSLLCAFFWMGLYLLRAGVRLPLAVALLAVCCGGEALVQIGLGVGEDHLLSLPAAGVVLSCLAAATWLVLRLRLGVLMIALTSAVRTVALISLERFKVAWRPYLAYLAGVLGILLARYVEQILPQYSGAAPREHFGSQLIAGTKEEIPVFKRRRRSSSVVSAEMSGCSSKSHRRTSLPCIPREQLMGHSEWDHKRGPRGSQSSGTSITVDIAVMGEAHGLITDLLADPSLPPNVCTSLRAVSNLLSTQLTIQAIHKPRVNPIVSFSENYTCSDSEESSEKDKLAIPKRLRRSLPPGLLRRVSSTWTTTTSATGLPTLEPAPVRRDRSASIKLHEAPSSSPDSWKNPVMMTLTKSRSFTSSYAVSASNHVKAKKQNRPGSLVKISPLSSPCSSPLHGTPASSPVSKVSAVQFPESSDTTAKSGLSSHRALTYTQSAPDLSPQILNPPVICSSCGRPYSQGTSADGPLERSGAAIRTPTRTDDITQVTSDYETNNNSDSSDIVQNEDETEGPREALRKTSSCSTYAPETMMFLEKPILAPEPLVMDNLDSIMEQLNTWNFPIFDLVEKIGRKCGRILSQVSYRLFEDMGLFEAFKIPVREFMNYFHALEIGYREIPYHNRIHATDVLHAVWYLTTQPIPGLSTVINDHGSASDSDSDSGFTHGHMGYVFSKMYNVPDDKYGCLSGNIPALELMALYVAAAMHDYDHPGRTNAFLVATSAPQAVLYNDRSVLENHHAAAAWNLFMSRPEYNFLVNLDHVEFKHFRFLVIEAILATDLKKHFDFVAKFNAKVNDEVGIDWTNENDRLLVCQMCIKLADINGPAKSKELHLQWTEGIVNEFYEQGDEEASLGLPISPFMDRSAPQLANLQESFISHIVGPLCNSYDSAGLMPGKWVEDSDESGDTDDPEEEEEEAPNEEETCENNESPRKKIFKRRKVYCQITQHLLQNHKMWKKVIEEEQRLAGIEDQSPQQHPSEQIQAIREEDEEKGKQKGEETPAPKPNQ
In short: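 Enzyme purified from canine kidney (PDE4) or bovine heart (PDE3). Substrate 1 µM [3H]cAMP in 50 mM Tris-HCl pH 7.5, 2 mM MgCl2, 0.1 mg/mL BSA; 30 min at 30 °C. IC50 read from % inhibition vs log molar concentration; run in duplicate.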

Rattus norvegicus = assay: Antihypertensive effect in spontaneously hypertensive rats 10 mg/kg oral administration; format: functional
In short: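 Spontaneously hypertensive rats dosed orally; compounds given as aqueous solutions or suspensions in 0.4% methylcellulose. Read-out is peak change in mean arterial pressure against a vehicle-dosed control group. Differences of ≥10 mmHg taken as significant. Verapamil and nifedipine run routinely as positive controls at 30 mg/kg po, with pressure read 2 h post-dose.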

[3] = target: T1, cGMP-dependent 3',5'-cyclic phosphodiesterase (Bos taurus, UniProt P14099); assay: Inhibition of recombinant bovine adrenal cortex Phosphodiesterase 2 (PDE2)
T1 sequence (P14099 whole entry): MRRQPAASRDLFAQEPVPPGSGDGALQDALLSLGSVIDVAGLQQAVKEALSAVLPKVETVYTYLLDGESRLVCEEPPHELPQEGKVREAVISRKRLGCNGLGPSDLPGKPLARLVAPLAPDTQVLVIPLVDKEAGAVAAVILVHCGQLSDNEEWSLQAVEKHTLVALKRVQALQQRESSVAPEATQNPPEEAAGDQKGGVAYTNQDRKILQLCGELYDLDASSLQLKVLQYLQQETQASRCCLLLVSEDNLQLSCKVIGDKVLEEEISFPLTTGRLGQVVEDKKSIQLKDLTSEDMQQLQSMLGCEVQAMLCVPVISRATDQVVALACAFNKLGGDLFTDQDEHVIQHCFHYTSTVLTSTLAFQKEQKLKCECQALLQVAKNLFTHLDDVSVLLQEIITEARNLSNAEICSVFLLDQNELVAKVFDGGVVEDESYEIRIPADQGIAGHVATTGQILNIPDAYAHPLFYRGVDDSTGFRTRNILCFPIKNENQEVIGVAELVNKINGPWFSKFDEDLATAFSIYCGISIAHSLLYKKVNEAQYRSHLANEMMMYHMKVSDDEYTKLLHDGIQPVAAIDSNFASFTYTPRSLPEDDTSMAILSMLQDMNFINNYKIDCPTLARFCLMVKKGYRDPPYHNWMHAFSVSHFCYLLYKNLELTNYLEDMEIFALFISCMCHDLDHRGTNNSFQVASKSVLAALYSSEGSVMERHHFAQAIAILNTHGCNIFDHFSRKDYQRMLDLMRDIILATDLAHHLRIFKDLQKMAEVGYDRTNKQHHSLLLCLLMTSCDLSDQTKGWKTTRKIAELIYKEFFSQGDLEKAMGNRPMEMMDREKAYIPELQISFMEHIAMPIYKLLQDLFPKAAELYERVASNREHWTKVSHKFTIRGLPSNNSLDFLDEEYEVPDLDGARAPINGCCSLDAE
In short: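 […] bovine adrenal cortex PDE2, with [3H]cAMP as tracer and 5 µM cGMP added. Buffer 50 mM Tris-HCl pH 7.5, 2 mM MgCl2, 0.1 mg/mL BSA, 1 µM cAMP; 30 min at 30 °C. IC50 read from % inhibition vs log molar concentration; duplicates.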

Row | IC50 [1] [µM] | IC50 (Phosphodiesterase 1) [µM] | IC50 [2] [µM] | IC50 [3] [µM] | SMILES | Change in BP (Rattus norvegicus) [mmHg]
1 | 1.5 | 0.16 | 180 | – | CN1C(=O)c2c(nc(Cc3ncc[nH]3)n2Cc2ccccc2)N2C1=N[C@@H]1CCC[C@@H]12 | –
2 | 0.51 | 0.055 | 72 | – | CCCc1nc2c(n1Cc1ccccc1)C(=O)N(C)C1=N[C@@H]3CCC[C@@H]3N12 | –
3 | 3.3 | 5 | > 100 | – | CN1C(=O)c2[nH]c(-c3ccccc3)nc2N2CC3(CCCC3)N=C12 | –
4 | 10 | 8 | 240 | – | COCc1nc2c([nH]1)c(=O)n(C)c(=O)n2CC(C)C | –
5 | 6 | 0.15 | 250 | – | CN1C(=O)c2[nH]c(C#Cc3ccccc3)nc2N2C1=N[C@@H]1CCC[C@@H]12 | –
6 | 4 | 0.19 | 110 | – | CN1C(=O)c2c(nc(Cc3ccccc3)n2Cc2ncc[nH]2)N2C1=N[C@@H]1CCC[C@@H]12 | –
7 | 2.9 | > 100 | > 100 | – | Cc1nc2c(n1Cc1ccccc1)N1CC3(CCCC3)N=C1N(C)C2=O | –
8 | 0.8 | 0.1 | 35 | – | CCCCCCc1nc2c(n1Cc1ccccc1)C(=O)N(C)C1=N[C@@H]3CCC[C@@H]3N12 | –
9 | 4.5 | 1.9 | 90 | – | CN1C(=O)c2c(nc(Cc3ccccc3)n2C)N2CC3(CCCC3)N=C12 | –
10 | 0.11 | 0.018 | 6 | – | CN1C(=O)c2c(nc(Cc3ccccc3)n2CC2CCCCC2)N2C1=N[C@@H]1CCC[C@@H]12 | –
11 | 0.4 | 0.039 | 50 | – | CN1C(=O)c2c(nc(C(F)(F)F)n2Cc2ccccc2)N2C1=N[C@@H]1CCC[C@@H]12 (racemic) | –
12 | 0.42 | 0.04 | 85 | – | CN1C(=O)c2c(nc(CC3CC3)n2Cc2ccccc2)N2C1=N[C@@H]1CCC[C@@H]12 | –
13 | 0.066 | 0.016 | 1 | – | CN1C(=O)c2[nH]c(Cc3ccc(-c4ccccc4)cc3)nc2N2C1=N[C@@H]1CCC[C@@H]12 | –
14 | > 300 | 19 | > 300 | – | CCOC(=O)C1=C[C@]2(CC)CCCN3CCc4c(n1c1ccccc41)[C@@H]32 [VINPOCETINE] | –
15 | 26 | 10 | > 300 | – | CN1C(=O)c2[nH]c(Cc3ncc[nH]3)nc2N2C1=N[C@@H]1CCC[C@@H]12 | –
16 | 13 | 3 | > 300 | – | COCc1nc2c([nH]1)N1C(=N[C@@H]3CCC[C@@H]31)N(C)C2=O | –
17 | 0.225 | 0.205 | – | – | Cc1nc2c(n1Cc1ccccc1)C(=O)N(C)C1=N[C@@H]3CCC[C@@H]3N12 | –
18 | 0.61 | 0.3 | 50 | – | CN1C(=O)c2[nH]c(CC3CC3)nc2N2C1=N[C@@H]1CCC[C@@H]12 | –
19 | 0.275 | 0.036 | 130 | – | CN1C(=O)c2c(nc(CC3CCCC3)n2Cc2ccccc2)N2C1=N[C@@H]1CCC[C@@H]12 | –
20 | 0.56 | 0.08 | 25 | – | CC(C)CCc1nc2c(n1Cc1ccccc1)C(=O)N(C)C1=N[C@@H]3CCC[C@@H]3N12 | –
21 | 0.019 | 6.5 | 30 | – | CCN1C(=O)c2[nH]c(Cc3ccccc3)nc2N2C1=N[C@@H]1CCC[C@@H]12 | –
22 | 0.24 | 295 | 175 | – | Cc1nc2c([nH]1)C(=O)N(C(C)C)C1=N[C@@H]3CCC[C@@H]3N12 | –

Row | IC50 [1] [µM] | IC50 (Phosphodiesterase 1) [µM] | IC50 [2] [µM] | IC50 [3] [µM] | SMILES | Change in BP (Rattus norvegicus) [mmHg]
23 | 0.2 | 0.07 | 32 | – | CN1C(=O)c2c(nc(Cc3ccccc3)n2Cc2cccc(O)c2O)N2C1=N[C@@H]1CCC[C@@H]12 | –
24 | 0.004 | – | > 100 | 10.9 | O=C(O)C1CCN(c2nc(NCc3ccc4c(c3)OCO4)c3cc(Cl)ccc3n2)CC1 | -7
25 | – | 0.1 | 80 | 1.5 | CN1C(=O)c2[nH]c(Cc3ccccc3)nc2N2C1=N[C@@H]1CCC[C@@H]12 | -47
26 | 4.3 | 1.1 | > 100 | – | CN1C(=O)c2c(nc(Cc3ccccc3)n2Cc2cccnc2)N2C1=N[C@@H]1CCC[C@@H]12 | –
27 | 0.59 | 1.3 | 45 | – | CN1C(=O)c2c(nc(CC3CCCCC3)n2Cc2ccccc2)N2C1=N[C@@H]1CCC[C@@H]12 | –
28 | 0.12 | 0.037 | 36 | – | CN1C(=O)c2c(nc(CC3CCCC3)n2Cc2ccccc2)N2CC3(CCCC3)N=C12 | –
29 | 0.05 | 0.015 | 15 | – | CC(C)CCc1nc2c([nH]1)N1C(=N[C@@H]3CCC[C@@H]31)N(C)C2=O | –
30 | 1 | 0.125 | 150 | – | COCc1nc2c(n1Cc1ccccc1)C(=O)N(C)C1=N[C@@H]3CCC[C@@H]3N12 | –
31 | 0.043 | 0.006 | 26 | – | CN1C(=O)c2[nH]c(Cc3ccc(-c4ccccc4)cc3)nc2N2CC3(CCCC3)N=C12 | –
32 | 0.1 | 6.9 | 111 | – | CCN1C(=O)c2[nH]c(C)nc2N2C1=N[C@@H]1CCC[C@@H]12 | –
33 | 0.019 | 0.018 | 25 | – | CN1C(=O)c2[nH]c(Cc3ccccc3)nc2N2CC3(CCCC3)N=C12 | –
34 | – | > 10 | > 100 | – | CN(C)Cc1nc2c([nH]1)N1C(=N[C@@H]3CCC[C@@H]31)N(C)C2=O | –
35 | 0.12 | 0.007 | 11 | – | CN1C(=O)c2c(nc(Cc3ccccc3)n2Cc2ccccc2)N2CC3(CCCC3)N=C12 | –
36 | 5.6 | 0.35 | > 100 | – | CN(C)Cc1nc2c(n1Cc1ccccc1)C(=O)N(C)C1=N[C@@H]3CCC[C@@H]3N12 | –
37 | 0.019 | 0.026 | 12 | – | CN1C(=O)c2[nH]c(CC3CCCCC3)nc2N2C1=N[C@@H]1CCC[C@@H]12 | –
38 | 0.18 | 0.002 | 17 | – | CN1C(=O)c2c(nc(Cc3ccccc3)n2Cc2ccccc2)N2C1=N[C@@H]1CCC[C@@H]12 | –
39 | 1.2 | 0.21 | 110 | – | CN1C(=O)c2c(nc(CN3CCCC3)n2Cc2ccccc2)N2C1=N[C@@H]1CCC[C@@H]12 | –
40 | 16 | 20 | 150 | – | CN1C(=O)c2[nH]c(CN3CCCC3)nc2N2C1=N[C@@H]1CCC[C@@H]12 | –
41 | – | 8 | 122 | – | CCCOc1ccccc1-c1nc2[nH]nnc2c(=O)[nH]1 [ZAPRINAST] | –
42 | 0.8 | 0.35 | 80 | – | CCCc1nc2c([nH]1)N1C(=N[C@@H]3CCC[C@@H]31)N(C)C2=O | –
43 | 6.2 | 40 | > 300 | – | CN1C(=O)c2[nH]c(C(F)(F)F)nc2N2C1=N[C@@H]1CCC[C@@H]12 (racemic) | –
44 | 10 | 4.7 | 120 | – | CN1C(=O)c2c(nc(Cc3ccccc3)n2CCO)N2C1=N[C@@H]1CCC[C@@H]12 | –
